Experimental data: ChEMBL document CHEMBL1275590, “Novel arylimidamides for treatment of visceral leishmaniasis” (Antimicrob Agents Chemother, 2010)

Tests used:
Mus musculus [1] = test: (§1) Volume of distribution in Swiss Webster mouse at 66 mg/kg, po by HPLC-MS/MS analysis; type: ADME, organism-based; parameters: dose 66 mg/kg, route oral; settings: in vivo
In short: (§2)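 Male Swiss Webster mice (n = 3 per time point), single dose by oral gavage (sterile water solution) or tail-vein bolus i.v. (water diluted 1:1 with 2× saline, over ~10–20 s); dose volume 5 ml/kg. Terminal blood sampled from 5 min to 72 h postdose; plasma quantified by HPLC-MS/MS (positive-ion SRM). Noncompartmental analysis gave Cmax, Tmax, AUC0-∞, CL, Vss; bioavailability from p.o. versus i.v. exposure.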

Mus musculus [2] = test: Toxicity in BALB/c mouse assessed as occurrence of edema at 150 mg/kg/day, po; type: organism-based; parameters: route oral; settings: in vivo
In short: (§3)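 Female BALB/c mice (n = 5 per dose), dosed once daily for 5 consecutive days p.o. (20 ml/kg) or i.v. (10 ml/kg) with compound in sterile water, prepared fresh daily under yellow light. Vehicle controls n = 5 per route. Clinical observations, body weights, serum chemistry and hematology on day 6 before necropsy; histopathology of formalin-fixed tissues. Chemistry analysed by one-way ANOVA with Dunnett's posttest.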

Mus musculus [3] = test: Hepatotoxicity in BALB/c mouse assessed as AST level in serum at 150 mg/kg/day, po administered for five days (Rvb= 70 U/L); type: toxicity, organism-based; parameters: route oral; settings: in vivo
[4] = Cmax in Swiss Webster mouse at 16.5 mg/kg, po by HPLC-MS/MS analysis; type: ADME, organism-based; parameters: dose 16.5 mg/kg, route oral; settings: in vivo
In short: (§4)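 Male Swiss Webster mice, n = 3 per time point. For i.v., the compound was dissolved in sterile water, diluted 1:1 with 2× saline, and given as a tail-vein bolus over ~10–20 s. For p.o., it was given by gavage in sterile water. Dose volume was 5 ml/kg. Terminal plasma was taken from 5 min to 72 h and measured by HPLC-MS/MS (calibration 2.5–10,000 nM). Parameters came from noncompartmental analysis.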

Mus musculus [5] = test: Volume of distribution in Swiss Webster mouse at 16.5 mg/kg, po by HPLC-MS/MS analysis; type: ADME, organism-based; parameters: dose 16.5 mg/kg, route oral; settings: in vivo
In short: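 Male Swiss Webster mice (n = 3 per time point) got a single oral gavage dose in sterile water, 5 ml/kg. The 5 mM formulation was a clear solution; the 20 and 40 mM formulations were gelatinous. Terminal blood was collected from 5 min to 72 h postdose, and plasma was analysed by HPLC-MS/MS. Volume of distribution came from noncompartmental analysis.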

Mus musculus [6] = test: Renal toxicity in BALB/c mouse assessed as blood urea nitrogen level in serum at 100 mg/kg/day, po administered for five days (Rvb= 29 mg/dl); type: organism-based; parameters: route oral; settings: in vivo; in short: as §3
Mus musculus [7] = test: AUC (0 to infinity) in Swiss Webster mouse at 16.5 mg/kg, po by HPLC-MS/MS analysis; type: ADME, organism-based, Plasma; parameters: time infinity, dose 16.5 mg/kg, route oral; settings: in vivo; in short: as §4
[8] = Volume of distribution in Swiss Webster mouse at 4.9 mg/kg, iv by HPLC-MS/MS analysis; type: ADME, organism-based; parameters: dose 4.9 mg/kg, route intravenous; settings: in vivo
In short: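 Male Swiss Webster mice (n = 3 per time point) got a single tail-vein bolus over ~10 to 20 s, 5 ml/kg. Compound was dissolved in sterile water at 2× and diluted 1:1 with 2× saline. Terminal blood was taken from 5 min to 72 h, and plasma was quantified by HPLC-MS/MS. Vss came from noncompartmental analysis.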

Mus musculus [9] = test: Toxicity in BALB/c mouse assessed as tremor at 50 mg/kg/day, ip administered for five days; type: organism-based; parameters: route intraperitoneal; settings: in vivo
In short: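 Acute overt toxicity was checked in uninfected female BALB/c mice before the efficacy work. Compounds were given intraperitoneally once daily for 5 days, and mice were watched for clinical signs such as ruffled fur, hypoactivity, tremors, ataxia and startle, and for survival.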

Mus musculus [10] = test: Toxicity in BALB/c mouse assessed as occurrence of tremor at 10 mg/kg/day, iv administered for five days measured on day 2; type: organism-based; parameters: route intravenous; settings: in vivo; in short: as §3
[11] = as §1; type: ADME, organism-based; parameters: dose 66 mg/kg, route oral; settings: Swiss Webster, in vivo; in short: as §2
[12] = Half life in Swiss Webster mouse at 70 mg/kg, po by HPLC-MS/MS analysis; type: ADME, organism-based; parameters: dose 70 mg/kg, route oral; settings: in vivo; in short: as §4
[13] = Induction of mutagenicity in Salmonella serovar Typhimurium TA 100 assessed as number of revertant colonies at 50 ug by Ames assay in presence of Aroclor 1254-induced rat liver S9 metabolic activation system; type: toxicity, subcellular, Salmonella enterica subsp. enterica serovar Typhimurium
In short: (§5)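 Ames plate incorporation with S. Typhimurium TA98 and TA100, with or without Aroclor 1254-induced rat liver S9 (10% vol/vol). Compound was dissolved in sterile water and serially diluted to 1–500 μg/plate. Positive controls were 2-nitrofluorene and sodium azide without S9, and 2-aminoanthracene with S9; sterile water and DMSO served as vehicles. Revertant colonies and background lawn were scored. A mutagen was defined as a mean revertant count at least 2-fold over solvent control. Single experiment.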

[14] = Induction of mutagenicity in Salmonella serovar Typhimurium TA 100 assessed as number of revertant colonies at 50 ug by Ames assay; type: toxicity, Salmonella enterica subsp. enterica serovar Typhimurium; settings: in vivo; in short: as §5
[15] = Induction of mutagenicity in Salmonella serovar Typhimurium TA 100 assessed as number of revertant colonies at 1 ug by Ames assay in presence of Aroclor 1254-induced rat liver S9 metabolic activation system; type: toxicity, subcellular, Salmonella enterica subsp. enterica serovar Typhimurium; in short: as §5
[16] = Induction of mutagenicity in Salmonella serovar Typhimurium TA 100 assessed as number of revertant colonies at 500 ug by Ames assay; type: toxicity, Salmonella enterica subsp. enterica serovar Typhimurium; settings: in vivo; in short: as §5
Mus musculus [17] = test: Renal toxicity in BALB/c mouse assessed as blood urea nitrogen level in serum at 30 mg/kg/day, iv administered for five days (Rvb= 20 mg/dl); type: organism-based; parameters: route intravenous; settings: in vivo; in short: as §3
[18] = Induction of mutagenicity in Salmonella serovar Typhimurium TA 98 assessed as number of revertant colonies at 50 ug by Ames assay in presence of Aroclor 1254-induced rat liver S9 metabolic activation system; type: toxicity, subcellular, Salmonella enterica subsp. enterica serovar Typhimurium
In short: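 Plate incorporation test, S. Typhimurium TA98 (and TA100), with or without Aroclor 1254-induced rat liver S9 (10% vol/vol). Compound dissolved in sterile water, serially diluted to 1–1,000 or 1–500 μg/plate. Positive controls: 2-nitrofluorene and sodium azide without S9, 2-aminoanthracene with S9; water and DMSO vehicle controls. Revertant colonies and background lawn scored; mutagen if mean revertants ≥2-fold solvent control. Single experiment.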

Leishmania donovani = test: Antileishmanial activity against Leishmania donovani WR378 infected in golden Syrian hamster assessed as reduction in spleen parasitemia at 50 mg/kg/day, po administered for five days; type: functional; settings: 120 h
In short: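 11-day golden hamster VL model adapted from an 8-day method, using L. donovani WR378 metacyclic promastigotes. Dosing was oral, once daily for 5 days. Animals were euthanized on day 11 post-infection. Liver, spleen and femoral bone marrow (flushed with Schneider's medium) were harvested.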

[19] = Drug level in Swiss Webster mouse kidney at 5 mg/kg, iv after 2 hrs by HPLC/UV analysis; settings: read-out: Drug uptake
[20] = Drug level in Swiss Webster mouse spleen at 70 mg/kg, po after 2 hrs by HPLC/UV analysis; settings: read-out: Drug uptake
[21] = Drug level in Swiss Webster mouse liver at 70 mg/kg, po after 2 hrs by HPLC/UV analysis; settings: read-out: Drug uptake
[22] = Tmax in Swiss Webster mouse at 5 mg/kg, iv by HPLC-MS/MS analysis; type: ADME, organism-based; parameters: dose 5 mg/kg, route intravenous; settings: in vivo; in short: as §2

With `CCOc1cc(NC(=N)c2ccccn2)ccc1-c1ccc(-c2ccc(NC(=N)c3ccccn3)cc2OCC)o1` the Vd (Mus musculus [1]) was 71 L/kg, the Activity (Mus musculus [2]) was “Toxic” and the Activity (Mus musculus [3]) was 770 U/L. The Cmax [4] was 20 nM, the Vd (Mus musculus [5]) was 57 L/kg and the Activity (Mus musculus [6]) was 52 mg/dL. For the same compound, the AUC (Mus musculus [7]) was 0.5 µM·h, the Vd [8] was 22 L/kg and the Activity (Mus musculus [9]) was “Toxic”. The Activity (Mus musculus [10]) was “Toxic”.

In the case of `CC(C)Oc1cc(NC(=N)c2ccccn2)ccc1-c1ccc(-c2ccc(NC(=N)c3ccccn3)cc2OC(C)C)o1`, the Tmax [11] is reported as 4.98 min, the half-life [12] is reported as 2880 min and the Activity [13] is reported as 135. The Activity [14] was 79, the Activity [15] was 159 and the Activity [16] was “Toxic”. The Activity (Mus musculus [17]) was 24 mg/dL, the Activity [18] was 39 and the inhibition in vivo at 50 mg/kg/day (Leishmania donovani) was 74%. It also gave a concentration at 2 h [19] of 12.7 µM, a concentration at 2 h [20] of 43.1 µM and a concentration at 2 h [21] of 45.8 µM. The Tmax [22] was 5 min.
